dFosB act-1 = activators of delta FosB homodimer, primary screen, biochemical, fluorescence polarization, TAMRA-CDK5 oligo, single point | 340,000 tested, 0.99% active | activation, % at 25 µM | purified delta FosB; percent of positive-control signal above neutral wells;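 active = mean activation above about 17%, with every replicate also reaching it, limit read from the data, passing the limit was not always enough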
Target sequence (P13346 whole entry, looked up): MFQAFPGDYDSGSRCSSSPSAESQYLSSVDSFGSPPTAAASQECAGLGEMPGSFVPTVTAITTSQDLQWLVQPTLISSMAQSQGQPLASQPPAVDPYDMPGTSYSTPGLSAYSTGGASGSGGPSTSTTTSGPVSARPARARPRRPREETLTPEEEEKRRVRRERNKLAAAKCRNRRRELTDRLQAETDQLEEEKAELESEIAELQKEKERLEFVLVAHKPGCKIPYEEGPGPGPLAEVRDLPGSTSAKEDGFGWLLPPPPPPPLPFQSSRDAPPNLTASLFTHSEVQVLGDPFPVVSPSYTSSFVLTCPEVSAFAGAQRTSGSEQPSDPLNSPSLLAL
HTR2A ag = mouse Htr2a agonists via beta-arrestin recruitment, primary screen, cell-based, luminescence; 5-hydroxytryptamine receptor 2A (Mus musculus), P35363; CHO-K1 mHTR2A beta-arrestin complementation; percent of 30 µM serotonin response; activation, % at 7.6 µM; 360,000 tested, 0.66% active; AID 624169, 2012;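 active = activation above a run cutoff, the mean activation of all tested compounds plus 3 SD, cut at about 14% in these data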
IMP-1 inhibitor = IMP-1 metallo-beta-lactamase inhibitors, primary screen, biochemical, epi-absorbance readout, Pseudomonas aeruginosa enzyme; metallo-beta-lactamase IMP-1 (Pseudomonas aeruginosa); purified IMP-1, nitrocefin hydrolysis, epi-absorbance fluorescence; inhibition, % at 5.6 µM; 290,000 tested, 0.45% active;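 active = inhibition above the mean plus 3 SD of all compounds in the same screening run, cut at about 4.5% in these data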
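Assay system: purified IMP-1; Quantity: IMP-1 0.2 nM before substrate addition; Medium: HEPES buffer pH 7.1 with ZnSO4 and Brij 35; Incubation: 15 min enzyme–compound preincubation, then 25 min nitrocefin reaction, 25 °C; Signal: fluorescence quenching readout, ex 480/em 530 nm; Controls: DMSO with and without IMP-1; Repeats: singlicate testing.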
VIM-2 inh = VIM-2 metallo-beta-lactamase inhibitors, primary screen, biochemical, epi-absorbance readout, Pseudomonas aeruginosa enzyme. 290,000 tested, 0.89% active. inhibition, % at 5.6 µM. purified VIM-2, nitrocefin hydrolysis, epi-absorbance fluorescence. AID 1527, 2009;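 active = inhibition above the mean of all tested compounds plus 3 SD, cutoff set per screening run, cut at about 7.5% in these data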;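 also: red hydrolysis product quenches plate fluorescence so inhibitors raise well fluorescence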
dFosB act-2 = activators of mouse delta FosB DNA binding, confirmation, biochemical, fluorescence polarization, TAMRA-CDK5 oligo, cherry-picked samples; purified delta FosB; normalised: neutral wells 0, positive control 100; shares compounds with dFosB act-1; activation, % at 24.9 µM; 2,400 tested, under 10 active;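 active = highest replicate activation at or above 34% and every replicate reaching that threshold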;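 also: higher polarization means more probe DNA bound by delta FosB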
Hits are given with their value; - = inactive; . = no result shown. The list is not random: actives were taken first. Their share in the collection is about 2.5%.

SMILES	dFosB act-1	HTR2A ag	IMP-1 inhibitor	VIM-2 inh	dFosB act-2
Cc1ccc(N2C(=O)Nc3ccc(Br)cc3C2(O)C(=O)NCCN(C)C)cc1C (stereo not drawn)	-	-	-	-	.
C/C(=N\NC(=O)c1ccc(OC2OCCOC2Oc2ccc(C(=O)N/N=C(\C)c3ccncc3)cc2)cc1)c1ccncc1 (stereo not drawn)	97	-	-	-	-
CCCCN(C(=O)c1c(-c2ccccc2)noc1C)c1c(N)n(CCC)c(=O)[nH]c1=O	-	-	.	.	.
CCC(=O)Nc1ccc(N2CCN(Cc3ccccc3)CC2)cc1	-	-	-	-	.
O=C(CN1C(=O)c2ccccc2C1=O)NCC(=O)OCC(=O)c1ccc(Br)cc1	46.1	-	-	-	-
COc1ccc(-c2cc(-c3cccs3)c(C#N)c(SCC(=O)NCc3ccccc3OC)n2)cc1	23.0	-	-	-	-
COc1ccccc1CNC(=O)CSc1nc(N)c(C#N)c(-c2cccs2)c1C#N	75.3	-	-	-	-
S=c1nc(-c2ccc(Br)cc2)[nH]c2ccccc12	45	-	-	-	-
O=C(C1CCCCC1)N1C[C@H](n2cc(C3CC3)nn2)[C@@H](O)C[C@@H]1c1ccc(Cl)cc1	.	-	.	.	.
CCc1cc(=O)oc2c(C)c(OCC(=O)N3CCC(C(=O)O)CC3)ccc12	-	-	-	-	.
CCOC(=O)CCCCCC(=O)Nc1ccc2c(c1)C(=O)N([C@H](C)CO)C[C@@H](C)[C@H](CN(C)S(=O)(=O)c1cn(C)cn1)O2	-	-	.	.	.
CCC(C)(C)C1CCC2(CC1)NC(=O)N(CC(=O)N1CCN(S(=O)(=O)c3cc(C)ccc3C)CC1)C2=O (stereo not drawn)	45.3	-	-	-	-
COc1ccc(-c2cc(C(F)F)n3ncc(C(=O)Nc4cccc(S(=O)(=O)N5CCOCC5)c4)c3n2)cc1	33	-	-	-	-
COc1cccc(-n2nnc3c(=O)n(CC(=O)Nc4ccc(C)cc4)cnc32)c1	27	-	-	-	-
CSCC[C@H](NC(=O)c1ccc(Cl)c([N+](=O)[O-])c1)c1nc2ccccc2[nH]1	-	-	-	-	.
O=C(Nc1ccc(Cl)c(Cl)c1)c1ccc(Cn2c(=O)[nH]c3ccsc3c2=O)cc1	21.6	-	-	-	-
O=C(NN1CC(C(=O)OCc2ccccc2F)CC1=O)c1ccccc1 (stereo not drawn)	-	-	-	-	.
CCOc1ccc(-n2cc(C(=O)Nc3cccc(Cl)c3)c3cc(OC)c(OC)cc3c2=O)cc1	29	-	-	-	-
Cc1cc(C)c(NC(=O)Cn2c(=O)c3cccn3c3ccccc32)c(C)c1	39.2	-	-	-	-
Cc1ccnc(NC(=O)c2cccc(NC(=O)c3ccc(Cl)cc3)c2)c1	-	-	.	.	.
Cc1c(Cl)cccc1NC(=O)CNC(=O)C1CCN(C(=O)Nc2ccccc2)CC1	24.4	-	.	.	-
C#CCN(C[C@H]1[C@H](OC(=O)NCc2ccccc2F)[C@H](OC(=O)NCc2ccccc2F)C[C@@H](C(=O)OC)[C@H]1C(=O)OC)S(=O)(=O)c1ccc(C)cc1	.	-	.	.	.
Cc1ccc2nc(-c3ccc(SCC(=O)Nc4ccc5c(c4)OCCO5)nc3)[nH]c2c1	50	-	-	-	-
CCOc1ccc(NC(=O)c2cn(-c3ccc(OCC)cc3)c(=O)c3cc(OC)c(OC)cc23)cc1	20	-	-	-	-
Cn1c(CNC(=O)c2ccco2)nnc1SCC(=O)c1ccc(F)cc1	-	-	-	-	.
SMILES	dFosB act-1	HTR2A ag	IMP-1 inhibitor	VIM-2 inh	dFosB act-2
C=CCn1c(SCC(=O)NCc2ccc3c(c2)OCO3)nc2scc(-c3ccc(F)cc3)c2c1=O	45.4	-	-	-	-
COc1ccc(-c2cc(=O)oc3cc(OCC(C)=O)ccc23)cc1	-	-	-	-	.
CCc1ccc(NC(=O)Cn2c(=O)c3cccn3c3ccccc32)cc1	32.2	-	-	-	-
NC(=O)c1nsc(C(=O)N(c2cccc(O)c2)C(C(=O)NC2CCCC2)c2ccc(Cl)cc2)c1N (stereo not drawn)	71	-	-	-	-
Cc1cccnc1NC(=O)CN1C(=O)COc2ccc(Cl)cc21	-	-	-	-	.
Cc1cc2nc(-c3ccc(SCC(=O)N4CCOCC4)nc3)[nH]c2cc1C	-	-	-	-	.
O=c1cc(CSc2nnnn2-c2ccccc2)nc(Nc2ccc(F)cc2)[nH]1	25.7	-	-	10.0	-
COc1cccc2c1O/C(=N\O)C(C(=O)Nc1cccc(Br)c1)C2 (stereo not drawn)	-	-	-	-	.
c1ccc2c(-c3ccc4nncn4c3)cncc2c1	.	-	.	.	.
CCOc1ccccc1NC(=O)c1cc(C(=O)c2cc(Br)ccc2O)coc1=N	33.0	-	-	-	-
Cn1cc(C(=O)Nc2ccc(C#N)cc2)c2ccccc2c1=O	-	-	-	-	.
Cc1ccc(C2=C(O)c3ccccc3C(=O)C2=O)cc1	-	-	-	-	.
COc1ccc(NC(=O)C(=O)NCC(c2ccco2)N2CCc3ccccc3C2)cc1OC (stereo not drawn)	-	-	.	.	.
Cc1cc(CN2CCN(CC(=O)Nc3cc(C(F)(F)F)ccc3-n3cncn3)CC2)no1	-	-	.	.	.
COc1cc(-c2cc(C(=O)Nc3cccc(C(C)=O)c3)c3ccccc3n2)cc(OC)c1OC	28.1	-	-	-	-
O=C(CN1CCN(Cc2cccc(F)c2)CC1)Nc1ccccc1F	-	-	-	-	.
O=C(Nc1ccc(-c2ccc3nncn3n2)cc1)c1ccc(Br)o1	54	-	-	-	-
Cc1ccc(NC(=O)CSc2nc3ccccc3nc2N2CCOCC2)cc1	-	-	-	-	.
CNc1ccc(-c2cccc(C#N)c2)cn1	.	-	.	.	.
CCOc1ccc(S(=O)(=O)N2CCC(C(=O)N3CCc4ccccc4C3)CC2)cc1	-	-	-	-	.
CC(C)N1CCC(C)(C(=O)Nc2cccc(Oc3ccccc3)c2)C1 (stereo not drawn)	.	-	.	.	.
CC(C)OC(=O)c1cc(C(=O)c2cc(Br)ccc2O)coc1=N	-	-	-	-	.
CC(O)(c1cccnc1)c1nc(-c2ccc3ccccc3c2)cs1 (stereo not drawn)	.	-	.	.	.
Cc1ccc(-c2cnc(C(O)c3ccc(Cl)cc3C)[nH]2)cc1 (stereo not drawn)	.	-	.	.	.
CN(C)C(=O)c1ccc(Nc2ncnc3sc4c(c23)CCCCC4)cc1	-	-	-	-	.
SMILES	dFosB act-1	HTR2A ag	IMP-1 inhibitor	VIM-2 inh	dFosB act-2
Cc1ccc(CNS(=O)(=O)c2ccc3c(c2)n(C)c(=O)n3C)cc1	-	-	-	-	.
Cc1ccc(O)c(C(=O)c2cc(C#N)c3nc4ccccc4n3c2)c1	24.0	-	-	-	-
N#Cc1ccc(CNC(=O)N2CCOCC2)cc1	-	-	-	-	.
COc1ccccc1COCC(O)CN1CCN(S(=O)(=O)c2cccc(F)c2)CC1 (stereo not drawn)	-	-	.	.	.
O=C(O)CCC(=O)N1CCN(c2cccc(Cl)c2)CC1	-	-	-	-	.
Cc1cccc(/C=N/NC(=O)c2ccc(NC(=O)c3ccc(F)cc3)cc2)n1	-	-	-	-	.
O=C(/C=C/c1cccnc1)c1ccc(NC(=O)c2cccc(Br)c2)cc1	46	-	-	-	-

Screening data (PubChem BioAssay)
